Here are results for 20 molecules from ChEMBL document CHEMBL3603771, “Synthesis, biological evaluation and docking study of maleimide derivatives bearing benzenesulfonamide as selective COX-2 inhibitors and anti-inflammatory agents” (Bioorg Med Chem, 2015).

Data set [1] is described as follows: Selectivity index, ratio of inhibition of human recombinant COX2 to inhibition of ovine COX1. The gist of the method: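 Ovine COX-1 or human recombinant COX-2 in 0.1 M Tris-HCl pH 8 with heme, preincubated with compound (DMSO stock) 5 min at 25°C. TMPD and arachidonic acid then added, 2 min at 25°C. Peroxidase activity read as oxidized TMPD at 590 nm. Compounds tested at 1 μM; % inhibition is the mean of two determinations. Selectivity index taken as COX-2/COX-1.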

Data set [2] addresses T1, Prostaglandin G/H synthase 1 (Ovis aries) (UniProt P05979).
T1 sequence (whole entry): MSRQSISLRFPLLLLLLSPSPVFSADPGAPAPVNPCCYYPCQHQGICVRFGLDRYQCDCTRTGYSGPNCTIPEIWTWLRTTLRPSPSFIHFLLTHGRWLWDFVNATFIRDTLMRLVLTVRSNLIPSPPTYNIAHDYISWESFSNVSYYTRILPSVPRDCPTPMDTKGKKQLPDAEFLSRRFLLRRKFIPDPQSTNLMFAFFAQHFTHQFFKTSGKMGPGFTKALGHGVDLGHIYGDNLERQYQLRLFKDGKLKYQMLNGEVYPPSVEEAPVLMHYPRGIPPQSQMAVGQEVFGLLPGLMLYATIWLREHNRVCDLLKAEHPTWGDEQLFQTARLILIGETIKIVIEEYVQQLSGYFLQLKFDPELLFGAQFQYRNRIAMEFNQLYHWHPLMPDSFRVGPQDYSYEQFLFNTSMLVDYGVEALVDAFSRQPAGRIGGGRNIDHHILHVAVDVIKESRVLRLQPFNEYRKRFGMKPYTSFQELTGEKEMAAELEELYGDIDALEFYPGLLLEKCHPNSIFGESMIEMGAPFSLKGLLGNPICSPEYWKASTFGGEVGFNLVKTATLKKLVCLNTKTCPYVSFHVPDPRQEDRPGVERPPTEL
Briefly: Inhibition of ovine COX1 using arachidonic acid as substrate at 1 uM preincubated for 5 mins measured after 2 mins by colorimetric analysis. A digest of the protocol: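 Ovine COX-1 or human recombinant COX-2 in 0.1 M Tris-HCl pH 8 with heme, preincubated with compound (DMSO stock) 5 min at 25°C. TMPD and arachidonic acid then added, 2 min at 25°C. Peroxidase activity read as oxidized TMPD at 590 nm. Selectivity index taken as COX-2/COX-1.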

For data set [3], the target named is T2, Prostaglandin G/H synthase 2 (Homo sapiens) (UniProt P35354).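 Also: recombinant enzyme with arachidonic acid substrate, compound preincubated 5 min, colorimetric read-out taken 2 min after reaction start.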
T2 sequence (whole entry): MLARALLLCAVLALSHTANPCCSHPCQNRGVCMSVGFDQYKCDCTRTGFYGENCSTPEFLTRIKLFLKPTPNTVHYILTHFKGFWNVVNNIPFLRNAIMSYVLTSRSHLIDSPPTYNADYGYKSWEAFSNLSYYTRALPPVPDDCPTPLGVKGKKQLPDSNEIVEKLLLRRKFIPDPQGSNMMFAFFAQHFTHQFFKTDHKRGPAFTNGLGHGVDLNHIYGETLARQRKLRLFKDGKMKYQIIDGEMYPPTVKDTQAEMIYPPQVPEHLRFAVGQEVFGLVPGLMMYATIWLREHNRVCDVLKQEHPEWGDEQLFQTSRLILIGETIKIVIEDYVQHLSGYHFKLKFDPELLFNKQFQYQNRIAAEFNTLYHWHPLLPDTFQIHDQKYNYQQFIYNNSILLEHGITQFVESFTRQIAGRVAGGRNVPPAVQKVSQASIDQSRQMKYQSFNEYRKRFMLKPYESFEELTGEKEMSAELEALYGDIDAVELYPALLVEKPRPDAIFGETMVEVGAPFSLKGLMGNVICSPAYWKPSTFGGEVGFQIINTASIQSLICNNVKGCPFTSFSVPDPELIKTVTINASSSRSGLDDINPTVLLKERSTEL
The conditions noted are these: at 1 µM.

Data set [4] relates to Rattus norvegicus. Briefly: Antiinflammatory activity in Wistar albino rat assessed as inhibition of carrageenan-induced hind paw edema at 20 mg/kg, po after 5 hrs by plethysmometer. The class given is functional. A digest of the protocol:
(§1)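 Adult male Wistar albino rats, 150-200 g, fasted 24 h, six per group. Compounds at 20 mg/kg suspended in 1% CMC in water (10 mL/kg) given orally; vehicle-only controls. Carrageenan in normal saline injected into the plantar surface of the right hind paw 30 min after dosing.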

In data set [5] the test system is Rattus norvegicus. Briefly: Antiinflammatory activity in Wistar albino rat assessed as inhibition of carrageenan-induced hind paw edema at 20 mg/kg, po after 1 hr by plethysmometer. The class given is functional. A digest of the protocol: as §1
A general note: The carrageenan paw model is a standard test of acute inflammation.

Data set [6] relates to Rattus norvegicus. Briefly: Antiinflammatory activity in Wistar albino rat assessed as inhibition of carrageenan-induced hind paw edema at 20 mg/kg, po after 3 hrs by plethysmometer. The format is functional. A digest of the protocol: as §1
Data set [7] relates to Rattus norvegicus. Briefly: Toxicity in Wistar albino rat assessed as ulcer index at 20 mg/kg, po qd for 3 days measured after 6 hrs of last dose. The class given is organism-based. As to conditions: in vivo. The gist of the method: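 Male albino rats, 150-200 g, fasted 12 h with water ad libitum. Dosed orally at 20 mg/kg/day once daily for 3 days; controls received 7% gum acacia vehicle. Killed by ether overdose 6 h after the last dose. Stomachs opened along the greater curvature and scored for ulcers. Ulcer index by the Robert method from % incidence/10, mean ulcer number per stomach and severity score.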

For orientation: inhibition means the change of the read-out against control, counted positive when it falls. As for `NS(=O)(=O)c1ccc(N2C(=O)C(Cl)=C(Nc3cccc(Cl)c3Cl)C2=O)cc1`, the Selectivity Index in data set [1] is 6.78. In addition, the values for the inhibition in data set [2] and in data set [3] were 4.01% and 27.2%, respectively.
The corresponding values for `NS(=O)(=O)c1ccc(N2C(=O)C(Cl)=C(Nc3ccc(C(F)(F)F)cc3)C2=O)cc1` are 6.78, 4.01% and 27.2%.
The corresponding values for `NS(=O)(=O)c1ccc(N2C(=O)C(Cl)=C(N3CCCCC3)C2=O)cc1` are 14.7, 0.44% and 6.45%.
Consider `NS(=O)(=O)c1ccc(N2C(=O)C(Cl)=C(Nc3ccc([N+](=O)[O-])cc3)C2=O)cc1`, for which the Selectivity Index in data set [1] worked out at 19.1. The inhibition in data set [2] amounted to 0.89%; in data set [3], 17.1%.
One may read the inhibition in vivo as how much of the control response was suppressed. With `NS(=O)(=O)c1ccc(N2C(=O)C(Cl)=C(Nc3cccc(Cl)c3)C2=O)cc1`, the values for the inhibition in vivo at 20 mg/kg with Rattus norvegicus [4], in the data set with Rattus norvegicus [5] and with Rattus norvegicus [6] were 72.1%, 69.1% and 70.4%, respectively. Also, the Selectivity Index in data set [1] stood at 47.6. Also, the inhibition is 0.89% in data set [2] and 42.4% in data set [3].
For the molecule `COc1ccc(NC2=C(Cl)C(=O)N(c3ccc(S(N)(=O)=O)cc3)C2=O)cc1`, the Selectivity Index in data set [1] was 11.9. Moreover, the inhibition in data set [2] amounted to 0.89%; in data set [3] it was 10.6%.
For `NS(=O)(=O)c1ccc(N2C(=O)C(Cl)=C(Nc3ccccc3)C2=O)cc1`, the inhibition in vivo at 20 mg/kg with Rattus norvegicus [4] came out at 62.1%; in the data set on Rattus norvegicus [5], 35.4%; in the data set with Rattus norvegicus [6], 56.8%. The Selectivity Index in data set [1] is 44.5. Moreover, the inhibition worked out at 0.89% in data set [2] and 39.6% in data set [3].
In the case of `NS(=O)(=O)c1ccc(N2C(=O)C(Cl)=C(Nc3ccc(F)cc3)C2=O)cc1`, the Selectivity Index in data set [1] stood at 20.8. Also, the inhibition was 1.33% in data set [2] and 27.6% in data set [3].
Regarding `NS(=O)(=O)c1ccc(N2C(=O)C(Cl)=C(Nc3ccccc3F)C2=O)cc1`, the figures for the inhibition in vivo at 20 mg/kg in the data set with Rattus norvegicus [4], in the data set on Rattus norvegicus [5] and in the data set with Rattus norvegicus [6] were 74.9%, 69.2% and 71%, respectively. Moreover, the Selectivity Index in data set [1] came to 44.5. Besides, the inhibition in data set [2] turned out to be 0.89%; in data set [3] it was 39.6%.
Consider `NS(=O)(=O)c1ccc(N2C(=O)C(Cl)=C(Cl)C2=O)cc1`, for which, in data set [1], the Selectivity Index came to 0.611. For the same molecule, the inhibition in data set [2] was 12.1%; in data set [3] it was 7.37%.
Turning to `NS(=O)(=O)c1ccc(N2C(=O)C(Cl)=C(Nc3ccc(Cl)c(Cl)c3)C2=O)cc1`, in data set [1], the Selectivity Index was 3.78. For the same molecule, the inhibition turned out to be 8.03% in data set [2] and 30.4% in data set [3].
For `Cc1ccc(-c2cc(C(F)(F)F)nn2-c2ccc(S(N)(=O)=O)cc2)cc1` [CELECOXIB], the inhibition in vivo at 20 mg/kg in the data set with Rattus norvegicus [4] amounted to 100%; with Rattus norvegicus [5], 92.2%; with Rattus norvegicus [6], 100%. Moreover, the UI with Rattus norvegicus [7] turned out to be 11.9.
Take `NS(=O)(=O)c1ccc(N2C(=O)C(Cl)=C(Nc3ccc(Cl)cc3)C2=O)cc1`: in data set [1], the Selectivity Index worked out at 2.6. Besides, the inhibition in data set [2] is 9.37%; in data set [3], 24.4%.
The corresponding values for `Nc1ccccc1NC1=C(Cl)C(=O)N(c2ccc(S(N)(=O)=O)cc2)C1=O` are 12.9, 1.78% and 23%.
`Cc1ccccc1NC1=C(Cl)C(=O)N(c2ccc(S(N)(=O)=O)cc2)C1=O`: the Selectivity Index in data set [1] was determined as 1.62. The inhibition in data set [2] came out at 6.25%; in data set [3], 10.1%.
On to `NS(=O)(=O)c1ccc(N2C(=O)C(Cl)=C(Nc3cccc(F)c3)C2=O)cc1`, for which the figures for the inhibition in vivo at 20 mg/kg in the data set with Rattus norvegicus [4], in the data set on Rattus norvegicus [5] and in the data set on Rattus norvegicus [6] were 82.6%, 79.8% and 81%, respectively. For the same molecule, the UI in the data set with Rattus norvegicus [7] was determined as 8.3. Moreover, the Selectivity Index in data set [1] is 55.4. In addition, the inhibition in data set [2] came out at 0.89%; in data set [3] it was 49.3%.
As for `Cc1ccc(NC2=C(Cl)C(=O)N(c3ccc(S(N)(=O)=O)cc3)C2=O)c(C)c1`, the Selectivity Index in data set [1] came out at 2.57. Moreover, the inhibition is 5.35% in data set [2] and 13.8% in data set [3].
In the case of `COc1cccc(NC2=C(Cl)C(=O)N(c3ccc(S(N)(=O)=O)cc3)C2=O)c1`, the inhibition in vivo at 20 mg/kg in the data set on Rattus norvegicus [4] came out at 77.3%; with Rattus norvegicus [5], 73%; in the data set on Rattus norvegicus [6], 71.5%. Further, in data set [1], the Selectivity Index worked out at 49.7. Further, the inhibition in data set [2] was found to be 0.89%; in data set [3], 44.2%.
Take `COc1ccccc1NC1=C(Cl)C(=O)N(c2ccc(S(N)(=O)=O)cc2)C1=O`: the Selectivity Index in data set [1] was 2.19. Further, the inhibition was 7.14% in data set [2] and 15.7% in data set [3].
`Cc1cc(C)cc(NC2=C(Cl)C(=O)N(c3ccc(S(N)(=O)=O)cc3)C2=O)c1`: in data set [1], the Selectivity Index worked out at 15.7. The inhibition was 0.44% in data set [2] and 6.91% in data set [3].
